Activity calls are given as the source filed them. The rule behind the calls is not given here.
Assays:
[1] = molecular target: Transporter (Rattus norvegicus) (UniProt Q63380); assay: Displacement of [3H]nisoxetine from NET in Sprague-Dawley rat brain membranes at 10 uM; format: cell membranes; conditions: Membrane
[2] = molecular target: Sodium-dependent serotonin transporter (Rattus norvegicus, UniProt P31652); assay: Displacement of [3H]citalopram from SERT in Sprague-Dawley rat brain membranes; format: cell membranes, Membrane
Sodium-dependent serotonin transporter, sequence (P31652 whole entry): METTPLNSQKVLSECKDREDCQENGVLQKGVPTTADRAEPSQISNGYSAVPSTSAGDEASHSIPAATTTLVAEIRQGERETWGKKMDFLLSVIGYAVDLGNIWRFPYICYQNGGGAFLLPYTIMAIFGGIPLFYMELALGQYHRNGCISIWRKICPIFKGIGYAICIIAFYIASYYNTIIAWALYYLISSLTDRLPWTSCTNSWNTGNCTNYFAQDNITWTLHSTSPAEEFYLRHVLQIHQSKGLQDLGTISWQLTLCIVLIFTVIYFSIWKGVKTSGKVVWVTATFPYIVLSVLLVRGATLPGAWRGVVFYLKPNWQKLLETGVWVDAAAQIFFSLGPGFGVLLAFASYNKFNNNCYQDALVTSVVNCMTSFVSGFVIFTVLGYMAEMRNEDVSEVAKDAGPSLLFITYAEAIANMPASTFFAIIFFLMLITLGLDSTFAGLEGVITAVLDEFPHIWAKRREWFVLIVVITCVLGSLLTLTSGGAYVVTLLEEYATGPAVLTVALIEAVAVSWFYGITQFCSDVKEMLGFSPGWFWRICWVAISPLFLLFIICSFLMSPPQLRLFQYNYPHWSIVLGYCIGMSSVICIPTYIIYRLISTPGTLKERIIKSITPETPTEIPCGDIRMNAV

[3] = molecular target: Sodium-dependent dopamine transporter (Rattus norvegicus, UniProt P23977); format: cell membranes, Sprague-Dawley, Brain, Membrane
Sodium-dependent dopamine transporter, sequence (P23977 whole entry): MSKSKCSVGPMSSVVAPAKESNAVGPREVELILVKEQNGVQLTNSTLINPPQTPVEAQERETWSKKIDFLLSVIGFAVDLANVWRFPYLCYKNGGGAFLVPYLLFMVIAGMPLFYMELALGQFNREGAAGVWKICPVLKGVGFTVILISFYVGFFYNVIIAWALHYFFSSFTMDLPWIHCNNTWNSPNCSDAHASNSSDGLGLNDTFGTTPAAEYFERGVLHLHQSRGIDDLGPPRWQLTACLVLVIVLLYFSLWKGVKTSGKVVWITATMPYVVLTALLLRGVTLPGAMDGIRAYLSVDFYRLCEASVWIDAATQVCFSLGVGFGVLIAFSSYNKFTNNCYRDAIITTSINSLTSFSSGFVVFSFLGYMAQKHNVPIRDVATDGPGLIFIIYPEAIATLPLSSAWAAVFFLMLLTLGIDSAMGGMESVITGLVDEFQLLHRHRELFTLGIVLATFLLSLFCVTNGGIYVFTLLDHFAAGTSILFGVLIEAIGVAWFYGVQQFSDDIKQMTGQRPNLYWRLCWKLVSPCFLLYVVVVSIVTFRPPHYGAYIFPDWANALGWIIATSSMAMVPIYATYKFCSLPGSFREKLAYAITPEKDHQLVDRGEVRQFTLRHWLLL

[4] = molecular target: Sodium-dependent serotonin transporter (Rattus norvegicus) (UniProt P31652); assay: Displacement of [3H]citalopram from SERT in Sprague-Dawley rat brain membranes at 10 uM; format: cell membranes; conditions: Membrane
Sodium-dependent serotonin transporter (Rattus norvegicus), sequence (P31652 whole entry): as the sequence (P31652 whole entry) above

[5] = molecular target: Sodium-dependent dopamine transporter (Rattus norvegicus) (UniProt P23977); assay: Inhibition of [3H]dopamine uptake at DAT in Sprague-Dawley rat brain membranes at 10 uM; format: cell membranes; conditions: Membrane
Sodium-dependent dopamine transporter (Rattus norvegicus), sequence (P23977 whole entry): as the sequence (P23977 whole entry) above

[6] = molecular target: Transporter (Rattus norvegicus, UniProt Q63380); assay: Displacement of [3H]nisoxetine from NET in Sprague-Dawley rat brain membranes; format: cell membranes, Membrane
Transporter, sequence (Q63380 whole entry): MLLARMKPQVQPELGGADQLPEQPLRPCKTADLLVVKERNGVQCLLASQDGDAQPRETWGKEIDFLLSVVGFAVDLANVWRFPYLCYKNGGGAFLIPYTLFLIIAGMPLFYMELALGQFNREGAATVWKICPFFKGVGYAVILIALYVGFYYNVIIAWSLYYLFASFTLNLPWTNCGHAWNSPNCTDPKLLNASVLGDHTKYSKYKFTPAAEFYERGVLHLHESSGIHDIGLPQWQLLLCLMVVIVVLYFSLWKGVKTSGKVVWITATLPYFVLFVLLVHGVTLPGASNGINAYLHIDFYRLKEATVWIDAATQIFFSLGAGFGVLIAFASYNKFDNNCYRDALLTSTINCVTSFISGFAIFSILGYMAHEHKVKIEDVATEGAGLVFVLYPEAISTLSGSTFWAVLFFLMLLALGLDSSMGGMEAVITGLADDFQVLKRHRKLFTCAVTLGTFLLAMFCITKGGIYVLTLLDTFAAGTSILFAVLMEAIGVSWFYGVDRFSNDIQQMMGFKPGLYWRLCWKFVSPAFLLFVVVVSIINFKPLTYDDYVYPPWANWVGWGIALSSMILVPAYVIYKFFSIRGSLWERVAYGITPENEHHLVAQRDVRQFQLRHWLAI

[7] = system: Mus musculus; assay: Increase in horizontal locomotor activity in mouse measured after 30 mins post 4 hrs drug administration; format: functional, organism-based
Procedure, shortened: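 Mice; horizontal locomotor activity counts per min recorded over the first 30 min of each of the 4 h after drug injection. Several doses (mg/kg) were tested to give dose-effect curves. Each point is the average of six mice.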

Transporter (Rattus norvegicus), sequence (Q63380 as listed by the source): as the sequence (Q63380 whole entry) above

Row | Structure (SMILES) | inhibition [1] | Ki [2] [µM] | Ki [3] [µM] | inhibition [4] | inhibition [5] | Ki [6] [µM] | Activity [7]
1 | NC(=O)C[S+]([O-])C(c1ccc(Br)cc1)c1ccc(Br)cc1 (racemic) | inactive | 10.6 | 0.6 |  |  |  | 
2 | CNC(=O)C[S+]([O-])C(c1ccc(Br)cc1)c1ccc(Br)cc1 (racemic) | inactive | 33.2 | 1.65 |  |  |  | 
3 | CN(C)C(=O)C[S+]([O-])C(c1ccc(Cl)cc1)c1ccc(Cl)cc1 (racemic) | inactive | 22.3 | 34.6 |  |  |  | 
4 | CN(C)C(=O)C[S+]([O-])C(c1ccc(Br)cc1)c1ccc(Br)cc1 (racemic) | inactive | 14.2 | 21.3 |  |  |  | 
5 | CN(C)C(=O)C[S+]([O-])C(c1ccccc1)c1ccccc1 (racemic) | inactive |  |  | inactive | inactive |  | 
6 | NC(=O)C[S+]([O-])C(c1ccc(F)cc1)c1ccc(F)cc1 (racemic) | inactive |  | 2.19 | inactive |  |  | 
7 | CN(C)CC[S+]([O-])C(c1ccccc1)c1ccccc1 (racemic) | inactive | 45.8 |  |  | inactive |  | 
8 | CN(C)CC[S+]([O-])C(c1ccc(Cl)cc1)c1ccc(Cl)cc1 (racemic) |  | 0.406 | 2.89 |  |  | 36.2 | 
9 | [O-][S+](CCN1CCOCC1)C(c1ccccc1)c1ccccc1 (racemic) | inactive |  |  | inactive | inactive |  | 
10 | NC(=O)C[S+]([O-])C(c1ccccc1)c1ccccc1 (racemic) | inactive |  |  | inactive |  |  | Dose-dependent effect
11 | O=C(C[S+]([O-])C(c1ccccc1)c1ccccc1)NCCCc1ccccc1 (racemic) | inactive |  | 2.66 | inactive |  |  | 
12 | NC(=O)C[S+]([O-])C(c1ccc(Cl)cc1)c1ccc(Cl)cc1 (racemic) | inactive | 39 |  |  |  |  | Dose-dependent effect
13 | NC(=O)C[S@+]([O-])C(c1ccccc1)c1ccccc1 | inactive |  |  | inactive |  |  | Dose-dependent effect
14 | CNC(=O)C[S+]([O-])C(c1ccc(Cl)cc1)c1ccc(Cl)cc1 (racemic) | inactive |  | 2.44 | inactive |  |  | 
15 | NC(=O)CSC(c1ccc(Cl)cc1)c1ccc(Cl)cc1 |  | 12.7 | 2.23 |  |  |  | 
16 | CN(C)C(=O)CSC(c1ccc(Br)cc1)c1ccc(Br)cc1 |  | 3.21 | 2.45 |  |  | 19.2 | 
17 | CN(C)C(=O)CSC(c1ccc(F)cc1)c1ccc(F)cc1 | inactive | 25.9 | 9.51 |  |  |  | 
18 | CN(C)C(=O)CSC(c1ccccc1)c1ccccc1 | inactive |  | 16.5 | inactive |  |  | 
19 | NC(=O)CSC(c1ccc(Br)cc1)c1ccc(Br)cc1 |  | 2.2 | 1.93 |  |  | 77.7 | 
20 | CN(C)C(=O)C[S+]([O-])C(c1ccc(F)cc1)c1ccc(F)cc1 (racemic) | inactive | 16.2 |  |  | inactive |  | 
21 | NC(=O)CSC(c1ccc(F)cc1)c1ccc(F)cc1 | inactive |  | 1.57 | inactive |  |  | 
22 | NC(=O)C[S@@+]([O-])C(c1ccccc1)c1ccccc1 | inactive |  |  | inactive |  |  | Dose-dependent effect
23 | CN(C)C(=O)CSC(c1ccc(Cl)cc1)c1ccc(Cl)cc1 |  | 5.98 | 4.51 |  |  | 42.5 | 

From ChEMBL document CHEMBL1671828 (ACS Med Chem Lett, 2011)
